# Results: ChEMBL document CHEMBL4387708, “Enhancement of Benzothiazoles as Pteridine Reductase-1 Inhibitors for the Treatment of Trypanosomatidic Infections” (J Med Chem, 2019)
# The source made the active and inactive calls. The calls are words filed in the database; no cut-off is given here.
# System: not listed separately
# Assay: Selectivity ratio of IC50 for Leishmania major pteridine reductase 1 to IC50 for N-terminal His-tagged Trypanosoma brucei pteridine reductase 1
# Settings: not given
row,Structure (SMILES),Ratio IC50
1,Nc1nc2ccc(OCc3ccccc3)cc2s1,2 to 100
2,Nc1nc2ccc(SCc3ccccc3)cc2s1,2 to 100
3,N#Cc1ccc(CNC(=O)c2ccc3nc(N)sc3c2)cc1,2 to 100
4,Nc1nc2c(C(=O)N(Cc3ccccc3)Cc3ccc(Cl)c(Cl)c3)cc(O)c(O)c2s1,2 to 100

# Biological target: Cytochrome P450 2C9 (Homo sapiens, UniProt P11712)
# Assay: Inhibition of human CYP2C9 expressed in baculovirus infected insect cells using beetle D-luciferin as substrate preincubated for 30 mins followed by NADPH addition and measured after 30 mins by CYP450-Glo assay
# Settings: not given
# Cytochrome P450 2C9, sequence (P11712 whole entry): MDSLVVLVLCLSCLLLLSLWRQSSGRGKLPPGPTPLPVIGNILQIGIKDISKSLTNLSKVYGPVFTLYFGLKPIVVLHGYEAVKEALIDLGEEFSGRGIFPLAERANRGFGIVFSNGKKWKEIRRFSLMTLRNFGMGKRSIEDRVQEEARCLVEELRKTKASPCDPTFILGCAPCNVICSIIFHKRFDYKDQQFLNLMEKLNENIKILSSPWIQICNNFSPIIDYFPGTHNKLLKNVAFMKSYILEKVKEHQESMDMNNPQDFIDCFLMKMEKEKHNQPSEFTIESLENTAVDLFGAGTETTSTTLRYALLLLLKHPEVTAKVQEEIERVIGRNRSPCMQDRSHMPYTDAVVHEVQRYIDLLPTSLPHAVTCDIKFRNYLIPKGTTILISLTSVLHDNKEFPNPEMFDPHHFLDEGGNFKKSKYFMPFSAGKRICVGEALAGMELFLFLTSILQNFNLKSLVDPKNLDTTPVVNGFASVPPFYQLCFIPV
row,Structure (SMILES),IC50
1,Nc1nc2ccc(OCc3ccccc3)cc2s1,> 25 µM
2,Nc1nc2ccc(SCc3ccccc3)cc2s1,> 25 µM
3,N#Cc1ccc(CNC(=O)c2ccc3nc(N)sc3c2)cc1,> 25 µM
4,Nc1nc2c(C(=O)N(Cc3ccccc3)Cc3ccc(Cl)c(Cl)c3)cc(O)c(O)c2s1,< 10 µM

# Biological target: T1, Pteridine reductase 1 (Leishmania major, UniProt Q01782)
# T1 sequence (Q01782 whole entry): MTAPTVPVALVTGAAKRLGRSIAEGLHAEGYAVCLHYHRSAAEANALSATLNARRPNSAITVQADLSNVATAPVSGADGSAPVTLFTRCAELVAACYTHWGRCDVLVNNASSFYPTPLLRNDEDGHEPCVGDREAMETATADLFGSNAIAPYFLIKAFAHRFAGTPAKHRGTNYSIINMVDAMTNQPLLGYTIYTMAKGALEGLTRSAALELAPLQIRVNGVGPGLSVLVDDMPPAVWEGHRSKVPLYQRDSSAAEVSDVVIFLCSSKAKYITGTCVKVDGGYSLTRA
# Assay: Inhibition of Leishmania major pteridine reductase 1 using di-hydrobiopterine as substrate in presence of NADPH
# Settings: not given
# Summary of the method: (§1)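 Photometric PTR1 assay with NADPH and dihydrobiopterin substrate. H₄B formation is coupled non-enzymatically to cytochrome c reduction, read as signal increase at 550 nm.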
row,Structure (SMILES),IC50
1,Nc1nc2ccc(OCc3ccccc3)cc2s1,Not Active

# Same assay, conditions: read-out: IC50
row,Structure (SMILES),IC50
1,Nc1nc2ccc(SCc3ccccc3)cc2s1,81 µM
2,N#Cc1ccc(CNC(=O)c2ccc3nc(N)sc3c2)cc1,73.3 µM
3,Nc1nc2c(C(=O)N(Cc3ccccc3)Cc3ccc(Cl)c(Cl)c3)cc(O)c(O)c2s1,15.2 µM

# Biological target: T2, Pteridine reductase 1 (Leishmania major) (UniProt Q01782)
# T2 sequence (whole entry): T1 sequence (Q01782 whole entry)
# Assay: Inhibition of Leishmania major pteridine reductase 1 at 50 uM using di-hydrobiopterine as substrate in presence of NADPH relative to control
# Settings: not given
# Summary of the method: as §1
row,Structure (SMILES),inhibition
1,Nc1nc2ccc(OCc3ccccc3)cc2s1,inactive
2,Nc1nc2ccc(SCc3ccccc3)cc2s1,> 60%
3,N#Cc1ccc(CNC(=O)c2ccc3nc(N)sc3c2)cc1,> 60%
4,Nc1nc2c(C(=O)N(Cc3ccccc3)Cc3ccc(Cl)c(Cl)c3)cc(O)c(O)c2s1,> 60%

# Biological target: Voltage-gated inwardly rectifying potassium channel KCNH2 (Homo sapiens, UniProt Q12809)
# Assay: Displacement of Tracer Red from human ERG by fluorescence polarization assay
# Settings: not given
# Voltage-gated inwardly rectifying potassium channel KCNH2, sequence (Q12809 whole entry): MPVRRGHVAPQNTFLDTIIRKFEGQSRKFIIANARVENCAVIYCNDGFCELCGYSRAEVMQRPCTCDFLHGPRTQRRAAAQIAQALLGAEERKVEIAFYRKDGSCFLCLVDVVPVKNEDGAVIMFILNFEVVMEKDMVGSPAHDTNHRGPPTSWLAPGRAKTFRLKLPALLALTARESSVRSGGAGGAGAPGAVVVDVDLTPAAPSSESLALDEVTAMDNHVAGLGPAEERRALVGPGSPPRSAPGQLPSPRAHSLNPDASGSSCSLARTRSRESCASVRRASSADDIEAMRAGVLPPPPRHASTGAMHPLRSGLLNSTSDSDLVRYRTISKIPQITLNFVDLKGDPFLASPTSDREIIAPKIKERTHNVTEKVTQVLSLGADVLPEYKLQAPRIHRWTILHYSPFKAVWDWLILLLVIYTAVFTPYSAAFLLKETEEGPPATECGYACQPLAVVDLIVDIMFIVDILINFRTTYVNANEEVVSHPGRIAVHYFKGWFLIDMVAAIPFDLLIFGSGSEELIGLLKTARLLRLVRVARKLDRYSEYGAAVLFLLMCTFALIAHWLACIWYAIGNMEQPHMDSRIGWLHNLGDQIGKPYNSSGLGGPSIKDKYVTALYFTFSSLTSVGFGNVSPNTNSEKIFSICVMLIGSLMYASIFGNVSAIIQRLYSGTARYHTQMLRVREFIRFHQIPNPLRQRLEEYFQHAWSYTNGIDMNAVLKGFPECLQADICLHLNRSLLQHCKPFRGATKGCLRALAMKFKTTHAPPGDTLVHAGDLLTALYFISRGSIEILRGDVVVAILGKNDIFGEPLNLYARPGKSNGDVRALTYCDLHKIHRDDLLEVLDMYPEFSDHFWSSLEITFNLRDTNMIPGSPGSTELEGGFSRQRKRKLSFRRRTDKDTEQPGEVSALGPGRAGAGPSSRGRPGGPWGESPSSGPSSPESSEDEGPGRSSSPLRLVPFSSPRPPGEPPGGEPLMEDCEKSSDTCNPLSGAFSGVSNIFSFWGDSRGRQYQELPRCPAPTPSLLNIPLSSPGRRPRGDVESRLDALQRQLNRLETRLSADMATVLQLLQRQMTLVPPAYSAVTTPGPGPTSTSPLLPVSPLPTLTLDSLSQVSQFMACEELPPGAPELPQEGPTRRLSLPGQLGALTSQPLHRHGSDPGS
row,Structure (SMILES),IC50
1,Nc1nc2ccc(OCc3ccccc3)cc2s1,< 10 µM
2,Nc1nc2ccc(SCc3ccccc3)cc2s1,> 25 µM
3,N#Cc1ccc(CNC(=O)c2ccc3nc(N)sc3c2)cc1,> 25 µM
4,Nc1nc2c(C(=O)N(Cc3ccccc3)Cc3ccc(Cl)c(Cl)c3)cc(O)c(O)c2s1,< 10 µM

# Biological target: Cytochrome P450 3A4 (Homo sapiens, UniProt P08684)
# Assay: Inhibition of human CYP3A4 expressed in baculovirus infected insect cells using beetle D-luciferin as substrate preincubated for 30 mins followed by NADPH addition and measured after 30 mins by CYP450-Glo assay
# Settings: not given
# Cytochrome P450 3A4, sequence (P08684 whole entry): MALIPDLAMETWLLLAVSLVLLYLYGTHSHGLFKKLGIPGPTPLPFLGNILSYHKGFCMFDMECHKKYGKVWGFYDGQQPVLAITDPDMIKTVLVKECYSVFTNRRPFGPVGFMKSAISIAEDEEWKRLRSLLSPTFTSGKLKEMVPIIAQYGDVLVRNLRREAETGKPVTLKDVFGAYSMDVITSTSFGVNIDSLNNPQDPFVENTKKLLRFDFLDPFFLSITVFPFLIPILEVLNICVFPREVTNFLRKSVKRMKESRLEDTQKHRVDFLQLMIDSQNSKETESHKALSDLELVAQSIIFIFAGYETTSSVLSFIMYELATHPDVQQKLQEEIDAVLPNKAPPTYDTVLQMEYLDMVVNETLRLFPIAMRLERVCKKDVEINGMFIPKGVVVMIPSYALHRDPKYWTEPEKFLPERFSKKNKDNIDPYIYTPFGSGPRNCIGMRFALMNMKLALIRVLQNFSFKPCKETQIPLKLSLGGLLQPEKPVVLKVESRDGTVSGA
row,Structure (SMILES),IC50
1,Nc1nc2ccc(OCc3ccccc3)cc2s1,10 to 25 µM
2,Nc1nc2ccc(SCc3ccccc3)cc2s1,10 to 25 µM
3,N#Cc1ccc(CNC(=O)c2ccc3nc(N)sc3c2)cc1,> 25 µM
4,Nc1nc2c(C(=O)N(Cc3ccccc3)Cc3ccc(Cl)c(Cl)c3)cc(O)c(O)c2s1,< 10 µM

# System: Trypanosoma cruzi
# Assay: Growth inhibition of trypomastigote form of Trypanosoma cruzi Y infected in human U2OS cells at 50 uM measured after 72 hrs by DRAQ5 DNA dye based confocal microscopic analysis relative to control
# Format: organism-based
# Settings: trypanosoma cruzi, 50 µM
row,Structure (SMILES),growth inhibition (GI)
1,Nc1nc2ccc(OCc3ccccc3)cc2s1,Non-Toxic
2,Nc1nc2ccc(SCc3ccccc3)cc2s1,Non-Toxic
3,N#Cc1ccc(CNC(=O)c2ccc3nc(N)sc3c2)cc1,Non-Toxic
4,Nc1nc2c(C(=O)N(Cc3ccccc3)Cc3ccc(Cl)c(Cl)c3)cc(O)c(O)c2s1,Non-Toxic

# System: Trypanosoma brucei
# Assay: Growth inhibition of Trypanosoma brucei bloodstream forms at 10 uM measured after 72 hrs by resazurin-based fluorescence assay relative to control
# Format: organism-based
# Settings: Trypanosoma brucei, read-out: GI
row,Structure (SMILES),inhibition at 10 µM
1,Nc1nc2ccc(OCc3ccccc3)cc2s1,28%
2,Nc1nc2ccc(SCc3ccccc3)cc2s1,14%
3,N#Cc1ccc(CNC(=O)c2ccc3nc(N)sc3c2)cc1,8%
4,Nc1nc2c(C(=O)N(Cc3ccccc3)Cc3ccc(Cl)c(Cl)c3)cc(O)c(O)c2s1,25%

# System: not listed separately
# Assay: Cytotoxicity against human U2OS cells assessed as reduction in cell number
# Format: cell-based
# Settings: not given
row,Structure (SMILES),GI50
1,Nc1nc2ccc(OCc3ccccc3)cc2s1,> 25 µM
2,Nc1nc2ccc(SCc3ccccc3)cc2s1,> 25 µM
3,N#Cc1ccc(CNC(=O)c2ccc3nc(N)sc3c2)cc1,> 25 µM
4,Nc1nc2c(C(=O)N(Cc3ccccc3)Cc3ccc(Cl)c(Cl)c3)cc(O)c(O)c2s1,10 to 25 µM

# System: not listed separately
# Assay: Cytotoxicity against human THP1 cells after 72 hrs by MTT assay
# Format: cell-based, THP-1
# Settings: read-out: NOAEL
row,Structure (SMILES),MNTC at 72 h
1,Nc1nc2ccc(OCc3ccccc3)cc2s1,> 25 µM
2,Nc1nc2ccc(SCc3ccccc3)cc2s1,10 to 25 µM
3,N#Cc1ccc(CNC(=O)c2ccc3nc(N)sc3c2)cc1,> 25 µM
4,Nc1nc2c(C(=O)N(Cc3ccccc3)Cc3ccc(Cl)c(Cl)c3)cc(O)c(O)c2s1,10 to 25 µM

# Biological target: T3, Cytochrome P450 1A2 (Homo sapiens, UniProt P05177)
# T3 sequence (P05177 whole entry): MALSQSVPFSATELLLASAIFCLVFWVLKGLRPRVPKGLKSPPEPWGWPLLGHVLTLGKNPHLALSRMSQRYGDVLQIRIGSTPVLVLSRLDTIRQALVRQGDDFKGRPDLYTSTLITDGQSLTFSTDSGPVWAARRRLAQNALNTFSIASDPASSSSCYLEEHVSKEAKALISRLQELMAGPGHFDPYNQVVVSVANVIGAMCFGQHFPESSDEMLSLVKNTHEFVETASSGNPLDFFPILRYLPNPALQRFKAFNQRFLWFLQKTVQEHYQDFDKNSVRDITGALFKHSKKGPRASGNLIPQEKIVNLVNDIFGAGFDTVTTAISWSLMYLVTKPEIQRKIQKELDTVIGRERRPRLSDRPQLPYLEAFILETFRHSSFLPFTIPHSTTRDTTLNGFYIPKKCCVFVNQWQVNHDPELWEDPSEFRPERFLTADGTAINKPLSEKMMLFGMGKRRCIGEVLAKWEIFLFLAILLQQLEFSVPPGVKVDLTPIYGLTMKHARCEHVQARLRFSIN
# Assay: Inhibition of human CYP1A2 expressed in baculovirus infected insect cells using beetle D-luciferin as substrate preincubated for 30 mins followed by NADPH addition and measured after 30 mins by CYP450-Glo assay
# Settings: not given
row,Structure (SMILES),IC50
1,Nc1nc2ccc(OCc3ccccc3)cc2s1,< 10 µM
2,Nc1nc2ccc(SCc3ccccc3)cc2s1,< 10 µM
3,N#Cc1ccc(CNC(=O)c2ccc3nc(N)sc3c2)cc1,> 25 µM
4,Nc1nc2c(C(=O)N(Cc3ccccc3)Cc3ccc(Cl)c(Cl)c3)cc(O)c(O)c2s1,< 10 µM

# System: Leishmania infantum
# Assay: Growth inhibition of luciferase expressing Leishmania infantum axenic amastigotes infected in human THP1 cells at 10 uM measured after 72 hrs by steady-glo luminescence assay relative to control
# Format: organism-based
# Settings: leishmania infantum, 72 h, 10 µM
row,Structure (SMILES),growth inhibition (GI)
1,Nc1nc2ccc(OCc3ccccc3)cc2s1,Non-Toxic
2,Nc1nc2ccc(SCc3ccccc3)cc2s1,Non-Toxic
3,N#Cc1ccc(CNC(=O)c2ccc3nc(N)sc3c2)cc1,Non-Toxic
4,Nc1nc2c(C(=O)N(Cc3ccccc3)Cc3ccc(Cl)c(Cl)c3)cc(O)c(O)c2s1,Non-Toxic

# Biological target: Cytochrome P450 2D6 (Homo sapiens, UniProt P10635)
# Assay: Inhibition of human CYP2D6 expressed in baculovirus infected insect cells using beetle D-luciferin as substrate preincubated for 30 mins followed by NADPH addition and measured after 30 mins by CYP450-Glo assay
# Settings: not given
# Cytochrome P450 2D6, sequence (P10635 whole entry): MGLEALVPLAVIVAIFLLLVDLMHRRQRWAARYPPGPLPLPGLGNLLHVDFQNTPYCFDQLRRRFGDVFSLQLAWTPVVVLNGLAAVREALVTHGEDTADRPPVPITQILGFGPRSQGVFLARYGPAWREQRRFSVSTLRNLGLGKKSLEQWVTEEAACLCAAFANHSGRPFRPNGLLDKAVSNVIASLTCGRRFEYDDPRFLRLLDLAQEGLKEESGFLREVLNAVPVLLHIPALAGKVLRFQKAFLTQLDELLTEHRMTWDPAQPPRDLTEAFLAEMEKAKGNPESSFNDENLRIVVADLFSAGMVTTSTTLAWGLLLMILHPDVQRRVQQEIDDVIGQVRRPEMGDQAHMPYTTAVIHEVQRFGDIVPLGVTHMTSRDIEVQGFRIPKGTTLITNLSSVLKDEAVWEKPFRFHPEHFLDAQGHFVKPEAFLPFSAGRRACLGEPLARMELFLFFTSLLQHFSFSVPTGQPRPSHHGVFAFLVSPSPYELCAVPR
row,Structure (SMILES),IC50
1,Nc1nc2ccc(OCc3ccccc3)cc2s1,< 10 µM
2,Nc1nc2ccc(SCc3ccccc3)cc2s1,< 10 µM
3,N#Cc1ccc(CNC(=O)c2ccc3nc(N)sc3c2)cc1,> 25 µM
4,Nc1nc2c(C(=O)N(Cc3ccccc3)Cc3ccc(Cl)c(Cl)c3)cc(O)c(O)c2s1,< 10 µM

# Biological target: not listed separately
# Assay: Inhibition of N-terminal His-tagged Trypanosoma brucei pteridine reductase 1 using di-hydrobiopterine as substrate measured at 1 min interval for 50 mins in presence of NADPH
# Settings: not given
# Summary of the method: as §1
row,Structure (SMILES),IC50
1,Nc1nc2ccc(OCc3ccccc3)cc2s1,13.4 µM
2,Nc1nc2ccc(SCc3ccccc3)cc2s1,1.9 µM
3,N#Cc1ccc(CNC(=O)c2ccc3nc(N)sc3c2)cc1,42.9 µM
4,Nc1nc2c(C(=O)N(Cc3ccccc3)Cc3ccc(Cl)c(Cl)c3)cc(O)c(O)c2s1,11.4 µM

# Biological target: Cytochrome P450 2C19 (Homo sapiens, UniProt P33261)
# Assay: Inhibition of human CYP2C19 expressed in baculovirus infected insect cells using beetle D-luciferin as substrate preincubated for 30 mins followed by NADPH addition and measured after 30 mins by CYP450-Glo assay
# Settings: not given
# Cytochrome P450 2C19, sequence (P33261 whole entry): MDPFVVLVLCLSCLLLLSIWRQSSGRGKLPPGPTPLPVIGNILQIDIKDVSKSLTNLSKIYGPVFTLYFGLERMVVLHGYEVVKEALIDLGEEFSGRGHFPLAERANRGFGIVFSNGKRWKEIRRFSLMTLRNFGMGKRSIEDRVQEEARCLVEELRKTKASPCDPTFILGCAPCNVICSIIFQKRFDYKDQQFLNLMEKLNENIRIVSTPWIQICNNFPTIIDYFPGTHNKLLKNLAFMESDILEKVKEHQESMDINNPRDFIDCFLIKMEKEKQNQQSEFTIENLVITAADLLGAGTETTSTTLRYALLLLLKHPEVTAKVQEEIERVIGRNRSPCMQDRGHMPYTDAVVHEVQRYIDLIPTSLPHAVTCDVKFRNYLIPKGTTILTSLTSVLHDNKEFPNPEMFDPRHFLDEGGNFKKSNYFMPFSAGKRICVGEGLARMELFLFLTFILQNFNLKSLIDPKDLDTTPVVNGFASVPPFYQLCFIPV
row,Structure (SMILES),IC50
1,Nc1nc2ccc(OCc3ccccc3)cc2s1,> 25 µM
2,Nc1nc2ccc(SCc3ccccc3)cc2s1,< 10 µM
3,N#Cc1ccc(CNC(=O)c2ccc3nc(N)sc3c2)cc1,> 25 µM
4,Nc1nc2c(C(=O)N(Cc3ccccc3)Cc3ccc(Cl)c(Cl)c3)cc(O)c(O)c2s1,10 to 25 µM

# System: not listed separately
# Assay: Cytotoxicity against human A549 cells after 48 hrs by Celltiter-glo assay
# Format: cell-based
# Settings: not given
row,Structure (SMILES),GI50 at 48 h
1,Nc1nc2ccc(OCc3ccccc3)cc2s1,> 25 µM
2,Nc1nc2ccc(SCc3ccccc3)cc2s1,> 25 µM
3,N#Cc1ccc(CNC(=O)c2ccc3nc(N)sc3c2)cc1,> 25 µM
4,Nc1nc2c(C(=O)N(Cc3ccccc3)Cc3ccc(Cl)c(Cl)c3)cc(O)c(O)c2s1,> 25 µM

# System: Trypanosoma brucei
# Assay: Inhibition of N-terminal His-tagged Trypanosoma brucei pteridine reductase 1 at 50 uM using di-hydrobiopterine as substrate measured at 1 min interval for 50 mins in presence of NADPH relative to control
# Settings: not given
# Summary of the method: as §1
row,Structure (SMILES),inhibition
1,Nc1nc2ccc(OCc3ccccc3)cc2s1,> 60%
2,Nc1nc2ccc(SCc3ccccc3)cc2s1,> 60%
3,N#Cc1ccc(CNC(=O)c2ccc3nc(N)sc3c2)cc1,> 60%
4,Nc1nc2c(C(=O)N(Cc3ccccc3)Cc3ccc(Cl)c(Cl)c3)cc(O)c(O)c2s1,> 60%

# System: not listed separately
# Assay: Mitochondrial toxicity in human 786-O cells measured after 6 hrs by MitoTracker Red chloromethyl-X-rosamine based assay
# Format: cell-based, 786-0
# Settings: not given
row,Structure (SMILES),IC50 at 6 h
1,Nc1nc2ccc(OCc3ccccc3)cc2s1,> 25 µM
2,Nc1nc2ccc(SCc3ccccc3)cc2s1,> 25 µM
3,N#Cc1ccc(CNC(=O)c2ccc3nc(N)sc3c2)cc1,> 25 µM
4,Nc1nc2c(C(=O)N(Cc3ccccc3)Cc3ccc(Cl)c(Cl)c3)cc(O)c(O)c2s1,> 25 µM
